This note sets out measurements from ChEMBL document CHEMBL1159342, “Nitric oxide inhibitory isopimarane-type diterpenes from Orthosiphon stamineus of Indonesia” (J Nat Prod, 2003).

The experiment concerns J774.1. Put plainly: Inhibition of LPS-induced NO production in mouse J774.1 cells after 24 hrs. Format: functional, cell-based. The settings on record: J774.1, 24 h. In a few lines:
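Cells harvested with trypsin, seeded at 1 × 10^5 cells/well, adhered 2 h at 37 °C under 5% CO2. Medium then replaced with fresh medium containing LPS (10 µg/mL) plus test compounds at indicated concentrations, 24 h. Nitrite in supernatant measured with Griess reagent (10 min, room temperature), absorbance 550 nm. Quantified against NaNO2 standard curve in medium, medium-only blank subtracted.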

One may read the IC50 as the concentration at which inhibition is half-maximal. Read a high IC50 as lower potency. `C[C@@H]1C[C@H]2[C@@H]3CCC4=CC(=O)C=C[C@]4(C)[C@@]3(F)[C@@H](O)C[C@]2(C)[C@@]1(O)C(=O)CO` [DEXAMETHASONE] came in with an IC50 of 170 µM.
The result for `C=C[C@@]1(C)C[C@@H](O)[C@H]2[C@](O)(C1=O)[C@H](OC(C)=O)C[C@H]1C(C)(C)[C@H](OC(=O)c3ccccc3)[C@H](OC(C)=O)[C@H](OC(=O)c3ccccc3)[C@@]12C` [ORTHOSIPHOL O] reads 27.7 µM; that for `C=C[C@@]1(C)C[C@@H](O)[C@H]2[C@](O)(C1=O)[C@H](O)C[C@H]1C(C)(C)[C@H](OC(C)=O)[C@H](OC(C)=O)[C@H](OC(=O)c3ccccc3)[C@@]12C` [ORTHOSIPHOL G], 145 µM.
The result for `C=C[C@@]1(C)C[C@@H](O)[C@H]2[C@](O)(C1=O)[C@H](OC(C)=O)C[C@H]1C(C)(C)[C@H](O)[C@H](OC(C)=O)[C@H](OC(=O)c3ccccc3)[C@@]12C` [ORTHOSIPHOL W] reads 57.6 µM; that for `C=C[C@]1(C)C(=O)[C@]2(O)[C@H](OC(C)=O)C[C@H]3C(C)(C)[C@H](OC(C)=O)[C@H](O)[C@H](OC(=O)c4ccccc4)[C@]3(C)[C@H]2[C@H](OC(=O)c2ccccc2)[C@H]1O` [ORTHOSIPHOL R], 35.7 µM.
Next, `C=C[C@@]1(C)C[C@@H](O)[C@H]2[C@](O)(C1=O)[C@H](OC(C)=O)C[C@H]1C(C)(C)[C@H](OC(C)=O)[C@H](OC(C)=O)[C@H](OC(=O)c3ccccc3)[C@@]12C` [ORTHOSIPHOL U]: 59.7 µM; `C=C[C@@]1(C)CC(=O)[C@H]2[C@](O)(C1=O)[C@H](OC(C)=O)C[C@H]1C(C)(C)[C@H](OC(C)=O)[C@H](OC(C)=O)[C@H](OC(=O)c3ccccc3)[C@@]12C` [ORTHOSIPHOL J]: 66.3 µM.
For `C=C[C@@]1(C)C[C@@H](O)[C@H]2[C@](O)(C1=O)[C@H](O)C[C@H]1C(C)(C)[C@H](OC(=O)c3ccccc3)[C@H](OC(C)=O)[C@H](OC(=O)c3ccccc3)[C@@]12C` [ORTHOSIPHOL X], the IC50 was determined as 6.4 µM.
The result for `C=C[C@@]1(C)C[C@@H](OC(=O)c2ccccc2)[C@H]2[C@](O)(C1=O)[C@H](O)C[C@H]1C(C)(C)[C@H](O)[C@H](OC(C)=O)[C@H](OC(=O)c3ccccc3)[C@@]12C` [ORTHOSIPHOL T] reads 35.9 µM.
Compound `C=C[C@@]1(C)C[C@@H](O)[C@@H]2[C@@]3(C)C=C(OC(C)=O)C(=O)C(C)(C)[C@@H]3C[C@@H](OC(C)=O)[C@@]2(O)C1=O` [ORTHOSIPHOL Y] showed a half-inhibitory concentration (IC50) of 37.9 µM.
Compound `C=C[C@@]1(C)C[C@@H](OC(=O)c2ccccc2)[C@H]2[C@](O)(C1=O)[C@H](O)C[C@H]1C(C)(C)[C@H](OC(C)=O)[C@H](OC(C)=O)[C@H](OC(=O)c3ccccc3)[C@@]12C` [ORTHOSIPHOL F] registered an IC50 of 34.5 µM.
Compound `CNC(=N)NCCC[C@H](N)C(=O)O` [TILARGININE] registered an IC50 of 26 µM.
The result for `C=C[C@@]1(C)C[C@@H](OC(=O)c2ccccc2)[C@@H]2[C@@](C)(CC(=O)O)[C@H](C(C)(C)C(=O)OC)C[C@@H](OC(C)=O)[C@@]2(O)C1=O` [SECOORTHOSIPHOL B] reads 127 µM; that for `C=C[C@@]1(C)C[C@@H](OC(=O)c2ccccc2)[C@@H]2[C@@]3(C)C=C(OC(C)=O)C(=O)C(C)(C)[C@@H]3C[C@@H](OC(C)=O)[C@@]2(O)C1=O` [ORTHOSIPHOL D], 14.4 µM; that for `C=C[C@@]1(C)C[C@@H](O)[C@H]2[C@](O)(C1=O)[C@H](OC(C)=O)C[C@H]1C(C)(C)[C@H](OC(C)=O)[C@H](O)[C@H](OC(=O)c3ccccc3)[C@@]12C` [ORTHOSIPHOL V], 54.5 µM.
The compound `C=C[C@@]1(C)C[C@@H](OC(=O)c2ccccc2)[C@H]2[C@](O)(C1=O)[C@H](OC(C)=O)C[C@H]1C(C)(C)[C@H](OC(C)=O)[C@H](O)[C@H](OC(=O)c3ccccc3)[C@@]12C` [ORTHOSIPHOL B] came in with an IC50 of 20.5 µM.
Next, `C=C[C@@]1(C)CC(=O)[C@H]2[C@](O)(C1=O)[C@H](O)C[C@H]1C(C)(C)[C@H](OC(C)=O)[C@H](OC(C)=O)[C@H](OC(=O)c3ccccc3)[C@@]12C` [ORTHOSIPHOL I]: 102 µM; `C=C[C@@]1(C)CC(=O)[C@H]2[C@](O)(C1=O)[C@H](OC(C)=O)C[C@H]1C(C)(C)[C@H](OC(=O)c3ccccc3)[C@H](OC(C)=O)[C@H](OC(=O)c3ccccc3)[C@@]12C` [ORTHOSIPHONONE A]: 32.1 µM; `C=C[C@@]1(C)C[C@@H](OC(=O)c2ccccc2)[C@H]2[C@](O)(C1=O)[C@H](OC(C)=O)C[C@H]1C(C)(C)[C@H](O)[C@H](OC(C)=O)[C@H](OC(=O)c3ccccc3)[C@@]12C` [ORTHOSIPHOL A]: 11.5 µM.
